What was measured:
L1210 [1] = test: Intracellular level of spermidine in L1210 cells in the absence of DFMO at 10 uM; type: functional, cell-based; conditions: Mus musculus
Summary of the method: (§1)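 L1210 cells in RPMI 1640/10% FCS with 2 mM aminoguanidine, seeded at 4 × 10⁴ cells/mL. Conjugate, with or without 5 mM DFMO, added at seeding; cells cultured 48 h, washed in cold NaCl, and extracted with 0.2 N HClO₄. Conjugate and free putrescine, spermidine and spermine quantified by ion-pair HPLC (UV 254 nm, fluorescence ex 345/em 455 nm); normalised to protein. Student's t-test, p<0.05.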

[2] = Selectivity for uptake in CHO cell line over CHO-MG cell line at 25 uM; type: functional, Cricetulus griseus
Summary of the method: (§2)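 Ratio of intracellular conjugate level in CHO over CHO-MG cells. Both lines were exposed to conjugate 24 h after seeding at 2 × 10⁵ cells/mL, for 24 h with 2 mM aminoguanidine in the medium. Levels were measured by ion-pair HPLC of perchloric extracts and normalised to protein (nmol/mg).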

CHO-MG [3] = test: Inhibition of cell growth in CHO-MG cells in the presence of DFMO; type: functional, cell-based; conditions: Cricetulus griseus
Summary of the method: (§3)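 L1210 cells seeded at 5 × 10⁴ cells/mL with conjugate added at seeding; CHO/CHO-MG plated at 2 × 10³ cells/mL with conjugate added after overnight (24 h). 5 mM DFMO added together with conjugate; medium contains 2 mM aminoguanidine. After 48 h, growth read by MTT formazan absorbance at 540 nm. IC50 is 50% growth inhibition; mean of three determinations.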

L1210 [4] = test: Intracellular level of spermine in L1210 cells in the presence of DFMO at 10 uM; type: functional, cell-based; conditions: Mus musculus; summary of the method: as §1
L1210 [5] = test: Inhibition of cell growth in L1210 cells in the presence of DFMO; type: functional, cell-based; conditions: Mus musculus; summary of the method: as §3
Phosphodiesterase 1 = Phosphodiesterase 1 (Bos taurus, UniProt Q01061+P14100); test: Inhibition of bovine calmodulin-activated cAMP dependent phosphodiesterase; type: protein assay
Summary of the method: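 Crude bovine heart PDE preparation containing calmodulin and Ca²⁺ (0.2 milliunit). Incubated 20 min at 37 °C with 0.1 mM [8-³H]cAMP and graded drug concentrations in 30 mM Tris-HCl, 3 mM MgSO₄, 0.6 mM AMP. Stopped with ZnSO₄; Ba(OH)₂ precipitated AMP with BaSO₄; supernatant radioactivity counted. IC50 is the concentration giving 50% inhibition.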

L1210 [6] = test: Intracellular level of putrescine in L1210 cells in the presence of DFMO at 10 uM; type: functional, cell-based; conditions: Mus musculus; summary of the method: as §1
L1210 [7] = test: Intracellular level of putrescine in L1210 cells in the absence of DFMO at 10 uM; type: functional, cell-based; conditions: Mus musculus; summary of the method: as §1
CHO-MG [8] = test: Cellular uptake in CHO-MG cells at 25 uM; type: ADME, cell-based, Cricetulus griseus; conditions: chinese hamster
Summary of the method: (§4)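 CHO (RPMI 1640, 10% FCS, 2 mM aminoguanidine) and CHO-MG (plus L-proline) cells seeded at 2 × 10⁵ cells/mL. Conjugate added 24 h after seeding and cells harvested 24 h later, then washed in cold 0.14 M NaCl and sonicated in 0.2 N HClO₄. Supernatant analysed by ion-pair reversed-phase HPLC (n-octanesulfonate), expressed as nmol/mg protein; mean ± SD of three determinations.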

L1210 [9] = test: Intracellular level of conjugate in L1210 cells in the presence of DFMO at 10 uM; type: functional, cell-based; conditions: Mus musculus; summary of the method: as §1
CHO [10] = test: Cellular uptake in CHO cells at 25 uM; type: ADME, cell-based, Cricetulus griseus; conditions: chinese hamster; summary of the method: as §4
L1210 [11] = test: Intracellular level of spermine in L1210 cells in the absence of DFMO at 10 uM; type: functional, cell-based; conditions: Mus musculus; summary of the method: as §1
L1210 [12] = test: Intracellular level of spermidine in L1210 cells in the presence of DFMO at 10 uM; type: functional, cell-based; conditions: Mus musculus; summary of the method: as §1
L1210 [13] = test: Intracellular level of conjugate in L1210 cells in the absence of DFMO at 10 uM; type: functional, cell-based; conditions: Mus musculus; summary of the method: as §1
CHO [14] = test: Inhibition of cell growth in CHO cells in the presence of DFMO; type: functional, cell-based; conditions: Cricetulus griseus; summary of the method: as §3
L1210 [15] = test: Intracellular level of conjugate in L1210 cells in the absence of DFMO at 50 uM; type: functional, cell-based; conditions: Mus musculus; summary of the method: as §1
CHO-MG [16] = test: Cellular uptake in CHO-MG cells at 50 uM; type: ADME, cell-based, Cricetulus griseus; conditions: chinese hamster; summary of the method: as §4
L1210 [17] = test: Intracellular level of spermidine in L1210 cells in the presence of DFMO at 50 uM; type: functional, cell-based; conditions: Mus musculus; summary of the method: as §1
[18] = Selectivity for uptake CHO cell line over CHO-MG cell line at 50 uM; type: functional, Cricetulus griseus; summary of the method: as §2
L1210 [19] = test: Intracellular level of putrescine in L1210 cells in the absence of DFMO at 50 uM; type: functional, cell-based; conditions: Mus musculus; summary of the method: as §1
CHO [20] = test: Cellular uptake in CHO cells at 50 uM; type: ADME, cell-based, Cricetulus griseus; conditions: chinese hamster; summary of the method: as §4
L1210 [21] = test: Intracellular level of spermine in L1210 cells in the absence of DFMO at 50 uM; type: functional, cell-based; conditions: Mus musculus; summary of the method: as §1
L1210 [22] = test: Intracellular level of spermidine in L1210 cells in the absence of DFMO at 50 uM; type: functional, cell-based; conditions: Mus musculus; summary of the method: as §1
L1210 [23] = test: Intracellular level of conjugate in L1210 cells in the presence of DFMO at 50 uM; type: functional, cell-based; conditions: Mus musculus; summary of the method: as §1
L1210 [24] = test: Intracellular level of putrescine in L1210 cells in the presence of DFMO at 50 uM; type: functional, cell-based; conditions: Mus musculus; summary of the method: as §1
L1210 [25] = test: Intracellular level of spermine in L1210 cells in the presence of DFMO at 50 uM; type: functional, cell-based; conditions: Mus musculus; summary of the method: as §1

With `CNc1cccc2c1[C@H](C)C[C@]1(C)C(NCCCNCCCCNCCCN)=Nc3ccccc3[C@H]21` the Drug uptake (L1210 [1]) was 16 nmol/mg, the Selectivity ratio [2] was 1 and the IC50 (CHO-MG [3]) was 23 µM. For the same molecule, the Drug uptake (L1210 [4]) was 7.3 nmol/mg, the IC50 (L1210 [5]) was 2.4 µM and the IC50 (Phosphodiesterase 1) was 10 µM. It also gave a Drug uptake (L1210 [6]) of 0.04 nmol/mg, a Drug uptake (L1210 [7]) of 1.4 nmol/mg and a Drug uptake (CHO-MG [8]) of 2.1 nmol/mg. For the same molecule, the Drug uptake (L1210 [9]) was 2.1 nmol/mg, the Drug uptake (CHO [10]) was 2.2 nmol/mg and the Drug uptake (L1210 [11]) was 8.2 nmol/mg. It also gave a Drug uptake (L1210 [12]) of 0.51 nmol/mg, a Drug uptake (L1210 [13]) of 0.95 nmol/mg and an IC50 (CHO [14]) of 11 µM.
`NCCCCNCCCN` [SPERMIDINE] showed an IC50 (CHO-MG [3]) greater than 100 µM and an IC50 (Phosphodiesterase 1) greater than 500 µM.
Molecule `NCCCCN` [PUTRESCINE] has an IC50 (CHO-MG [3]) greater than 100 µM and an IC50 (Phosphodiesterase 1) greater than 500 µM.
With `CNc1ccc(C2c3ccccc3N=C(NCCCNCCCCN)C2(C)C)cc1` (stereo unspecified) the Drug uptake (L1210 [15]) was 0.77 nmol/mg, the IC50 (Phosphodiesterase 1) was 64 µM and the Drug uptake (CHO-MG [16]) was 1.7 nmol/mg. The Drug uptake (L1210 [17]) was 2.4 nmol/mg, the Selectivity ratio [18] was 0.7 and the Drug uptake (L1210 [19]) was 1.1 nmol/mg. For the same molecule, the Drug uptake (CHO [20]) was 1.2 nmol/mg, the Drug uptake (L1210 [21]) was 9.2 nmol/mg and the Drug uptake (L1210 [22]) was 15 nmol/mg. It also gave a Drug uptake (L1210 [23]) of 0.62 nmol/mg, a Drug uptake (L1210 [24]) of 0.08 nmol/mg and a Drug uptake (L1210 [25]) of 8 nmol/mg.
